# Test results from ChEMBL document CHEMBL3632470, “Antimalarial and Antiproliferative Cassane Diterpenes of Caesalpinia sappan” (J Nat Prod, 2015).
# System: Plasmodium falciparum
# Assay: Antimalarial activity against chloroquine-resistant Plasmodium falciparum K1 by microculture radioisotope technique
# Type: functional, organism-based
# Conditions: not given
# In short: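 Microculture radioisotope technique on P. falciparum K1 (multidrug-resistant strain), parasites kept in continuous culture. Three replications per experiment. IC50 reported as mean ± SD of triplicate experiments.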
row,SMILES,IC50 [µM]
1,CCO[C@@]12C[C@H]3[C@@H](CC[C@H]4C5(C(=O)OC)CCCC34[C@H](O)OC5)[C@@H](C)C1=CC(=O)O2 (stereo not given in full),7.4
2,CCO[C@@H]1OC(OC)C2(C(=O)OC)CCCC13[C@H]1C[C@@]4(OCC)OC(=O)C=C4[C@H](C)[C@@H]1CC[C@@H]23 (stereo not given in full),34.8
3,CCO[C@H]1OC(OC)C23CCCC1(C(=O)OC)[C@@H]2CC[C@H]1[C@@H](C)C2=CC(=O)O[C@]2(OCC)C[C@@H]13 (stereo not given in full),32.1
4,CCO[C@@]12C[C@H]3[C@@H](CC[C@H]4C5(C(=O)OC)CCCC34C(OC)O[C@@H]5OC)[C@@H](C)C1=CC(=O)O2 (stereo not given in full),28.4
5,CCO[C@@]12C[C@H]3[C@@H](CC[C@H]4C5(C(=O)OC)CCCC34C(OC)OC5)[C@@H](C)C1=CC(=O)O2 (stereo not given in full),15.7
6,CCOC1OCC2(C(=O)OC)CCCC13[C@H]1C[C@@]4(OC)OC(=O)C=C4[C@H](C)[C@@H]1CC[C@@H]23 (stereo not given in full),19.2
7,COC(=O)C12CCCC3([C@H](O)OC1)[C@H]1C[C@@]4(O)OC(=O)C=C4[C@H](C)[C@@H]1CC[C@@H]23 (stereo not given in full),0.78
8,COC(=O)C12CCCC3(C(OC)OC1O)[C@H]1C[C@@]4(O)OC(=O)C=C4[C@H](C)[C@@H]1CC[C@@H]23 (stereo not given in full),0.52
9,COC(=O)[C@]1(C)CCC[C@@]2(CO)C1CC[C@H]1[C@@H](C)C3=CC(=O)O[C@]3(O)C[C@@H]12 (stereo not given in full),2.5
10,CCO[C@@]12C[C@H]3[C@@H](CCC4[C@](C)(C(=O)OC)CCC[C@@]43C=O)[C@@H](C)C1=CC(=O)O2 (stereo not given in full),29.7
11,CCO[C@@]12C[C@H]3[C@@H](CCC4[C@](C)(C(=O)OC)CCC[C@@]43C(=O)O)[C@@H](C)C1=CC(=O)O2 (stereo not given in full),41.2
12,CCO[C@@]12C[C@H]3[C@@H](CCC4C(C(=O)OC)(C(=O)OC)CCC[C@@]43C=O)[C@@H](C)C1=CC(=O)O2 (stereo not given in full),38.9

# System: KB
# Assay: Cytotoxicity against human KB cells after 48 hrs by MTT assay
# Type: functional, cell-based
# Conditions: not given
# In short: (§1)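 Cells grown in DMEM with 10% FBS, seeded at 6 × 10^4 cells/mL per well. Compounds in DMSO added at five concentrations, each in triplicate. Incubated 48 h at 37 °C in 5% CO2, then MTT (4 mg/mL) for another 4 h. Cells lysed in DMSO, absorbance read at 570 nm. At least three independent experiments.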
row,SMILES,IC50 [µM]
1,CCO[C@@]12C[C@H]3[C@@H](CCC4[C@](C)(C(=O)OC)CCC[C@@]43C=O)[C@@H](C)C1=CC(=O)O2 (stereo not given in full),7.4
2,COc1cccc2c1C(=O)c1c(O)c3c(c(O)c1C2=O)C[C@@](O)(C(=O)CO)C[C@@H]3O[C@H]1C[C@H](N)[C@H](O)[C@H](C)O1 [DOXORUBICIN],1.4

# System: HT-29
# Assay: Cytotoxicity against human HT-29 cells after 48 hrs by MTT assay
# Type: functional, cell-based
# Conditions: HT-29, 48 h
# In short: as §1
row,SMILES,IC50 [µM]
1,COc1cccc2c1C(=O)c1c(O)c3c(c(O)c1C2=O)C[C@@](O)(C(=O)CO)C[C@@H]3O[C@H]1C[C@H](N)[C@H](O)[C@H](C)O1 [DOXORUBICIN],0.68
